MsrA act – bovine MsrA enzyme activators, primary screen, biochemical, absorbance, HTS; AID 602163, 2012; purified bovine MsrA, absorbance read-out; Methionine sulfoxide reductase A (Bos taurus); activation, % at 10.6 µM; hit rate 0.3% among 360,000; in the data active means activation above about 7.5%;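 further: 0% = vehicle and 100% = reference activator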
p-CIP stab down – p/CIP-EGFP fusion destabilizers, primary screen, fluorescence, F442A cells. AID 1984, 2009. 16 h. hit rate 0.01% among 290,000. decrease of EGFP signal, % at 10 µM. Q05BA5;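 active means EGFP signal decrease of at least 30% at 10 µM or well 3 SD below plate mean, unless failing retest; inactive means the rest, including hits failing retest or dose response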
Target sequence (Q05BA5 1-1403): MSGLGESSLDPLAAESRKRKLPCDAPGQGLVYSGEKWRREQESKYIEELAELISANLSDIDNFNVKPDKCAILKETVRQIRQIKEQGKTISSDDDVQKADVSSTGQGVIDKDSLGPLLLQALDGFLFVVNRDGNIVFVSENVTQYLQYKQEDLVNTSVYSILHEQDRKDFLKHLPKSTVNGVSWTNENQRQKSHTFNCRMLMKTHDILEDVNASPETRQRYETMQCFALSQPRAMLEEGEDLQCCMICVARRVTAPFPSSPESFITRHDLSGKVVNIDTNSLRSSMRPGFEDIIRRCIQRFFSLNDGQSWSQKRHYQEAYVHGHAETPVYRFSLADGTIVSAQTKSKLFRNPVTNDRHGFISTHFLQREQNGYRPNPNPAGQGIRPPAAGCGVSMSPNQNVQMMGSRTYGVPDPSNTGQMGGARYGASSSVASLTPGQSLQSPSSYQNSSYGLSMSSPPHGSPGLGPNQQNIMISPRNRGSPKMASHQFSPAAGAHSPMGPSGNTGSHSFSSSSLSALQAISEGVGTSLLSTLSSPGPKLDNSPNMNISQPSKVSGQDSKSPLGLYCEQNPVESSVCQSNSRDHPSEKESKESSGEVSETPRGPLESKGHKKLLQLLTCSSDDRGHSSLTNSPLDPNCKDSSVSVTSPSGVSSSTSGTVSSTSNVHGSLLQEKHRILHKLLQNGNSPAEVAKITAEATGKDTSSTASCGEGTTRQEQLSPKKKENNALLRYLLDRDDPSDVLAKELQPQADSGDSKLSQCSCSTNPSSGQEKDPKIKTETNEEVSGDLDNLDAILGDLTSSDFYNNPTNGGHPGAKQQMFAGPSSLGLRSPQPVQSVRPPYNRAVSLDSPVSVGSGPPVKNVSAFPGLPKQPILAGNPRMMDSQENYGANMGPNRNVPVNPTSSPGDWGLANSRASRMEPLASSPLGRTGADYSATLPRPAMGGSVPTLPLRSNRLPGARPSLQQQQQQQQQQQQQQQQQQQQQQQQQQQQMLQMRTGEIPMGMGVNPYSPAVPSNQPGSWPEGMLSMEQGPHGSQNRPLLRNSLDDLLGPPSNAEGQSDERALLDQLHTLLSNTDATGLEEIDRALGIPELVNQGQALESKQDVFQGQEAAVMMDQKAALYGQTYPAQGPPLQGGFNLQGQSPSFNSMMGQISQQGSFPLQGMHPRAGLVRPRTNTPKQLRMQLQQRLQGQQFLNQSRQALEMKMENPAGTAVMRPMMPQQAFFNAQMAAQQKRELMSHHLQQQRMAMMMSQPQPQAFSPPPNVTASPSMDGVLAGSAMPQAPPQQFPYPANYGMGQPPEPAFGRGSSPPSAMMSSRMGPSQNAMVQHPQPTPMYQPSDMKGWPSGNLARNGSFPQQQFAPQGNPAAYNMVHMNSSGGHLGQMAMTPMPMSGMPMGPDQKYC
SKN-1 block – suppressors of acrylamide-induced Pgst-4::GFP reporter in worms, primary screen, SKN-1 inhibitor project, whole organism, uHTS, GFP/RFP fluorescence ratio, strain VP596. C. elegans VP596 Pgst-4::GFP/RFP ratio, 24 h. inhibition, % at 21.8 µM. hit rate 0.49% among 360,000. AID 624304, 2012;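 active means interference check ratio from 0.5 to 1.5 plus GFP to RFP signal ratio inhibition reaching or exceeding a fixed threshold, cut at about 30% in these data, passing the limit was not always enough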
MsrA inh – bovine MsrA enzyme inhibitors, primary screen, biochemical, absorbance, HTS; Methionine sulfoxide reductase A (Bos taurus); purified bovine MsrA, absorbance read-out; inhibition, % at 15.5 µM; hit rate 0.75% among 360,000; AID 651718, 2012;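 further: 0% = vehicle wells with enzyme and 100% = reference inhibitor wells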
MT1-MMP act inh – blockers of MT1-MMP proenzyme processing, primary screen, HT1080 RFP-PRO-GFP cells, GFP/RFP fluorescence; GFP/RFP ratio change, % at 20 µM; hit rate 0.061% among 360,000; GFP/RFP ratio fluorescence, overnight; percent of plate control window, DMSO zero; Matrix metalloproteinase-14 (Homo sapiens), P50281; AID 651647, 2012;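 active means GFP/RFP ratio change of at least 30% with cell ATP level not reduced by more than half and red fluorescence within 50% of control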
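Assay system: HT1080 RFP-PRO-GFP cells | Dosing: 20 µM single dose, 1% DMSO | Incubation: Cells overnight before dosing, compound overnight, 37 °C, 5% CO2 | Evaluation: GFP/RFP fluorescence ratio | Control set: DMSO-only wells and HT1080 RFP-L50D-GFP cell wells as references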
MsrA conf – bovine MsrA inhibitors, retest, confirmation, biochemical, absorbance, HTS | shares compounds with MsrA inh | purified bovine MsrA, absorbance read-out | inhibition, % at 15.5 µM | hit rate 41% among 2,300 | AID 651822, 2012;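 further: coupled to thioredoxin reductase with NADPH and selenocystamine and DMSO as substrate; 0% = vehicle only and 100% = full effect of reference inhibitor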
* hit, by the source's call; / = no result given. Shown are actives, neighbours in structure and some others; about 1.6% of the full set was active somewhere. Unless noted, no stated cut-off is given here; in the data, active means inhibition above about 4.5%; inactive means the rest.

SMILES | MsrA act | p-CIP stab down | SKN-1 block | MsrA inh | MT1-MMP act inh | MsrA conf
Clc1cccc(Cl)c1Cn1cc(Br)cn1 | -8 | -13 | -30 | -1 | 0 | /
Oc1cccc(Nc2c3ccccc3nc3ccccc23)c1 | -1 | -19 | 36* | 0 | -11 | /
Cc1ccc(NC(=O)C2COc3ccccc3O2)cc1 (stereo not drawn) | -1 | 11 | 2 | 0 | 0 | /
C[n+]1ccccc1/C=C/c1ccc2ncccc2c1 | -4 | -6 | 11 | 6.9* | -1 | 6.9*
C/C(CC(C)C)=N/Nc1ccc([N+](=O)[O-])cc1[N+](=O)[O-] | -5 | -3 | -6 | 11* | 27 | 12*
Cc1ccccc1C(=O)N[C@@H](CC(C)C)C(=O)N1CCC[C@H]1C(=O)NCc1ccccc1 | / | / | / | -1 | / | /
C[C@@H]1C=CCCO[C@]12C(=O)N(CC1CC1)c1ccccc12 | / | / | / | -2 | / | /
O=C(N/N=C/c1ccc(-c2ccccc2[N+](=O)[O-])o1)c1cccnc1 | 1 | -2 | 16 | 7.1* | 1 | 3
O=C(N/N=C/c1ccc(Br)o1)/C(=C/c1ccc([N+](=O)[O-])cc1)NC(=O)c1ccccc1 | -3 | -9 | 9 | 5.3* | 8 | 3
COC(=O)[C@H](Cc1ccccc1)N1CC=CS1(=O)=O | / | / | / | 0 | / | /
Cc1ccc(NC(=S)C2=C(O)c3ccccc3N(C)S2(=O)=O)cc1 | -13 | 3 | -1 | 4.8* | 1 | 4
C(=N\Nc1nc2ccccc2[nH]1)/c1ccncc1 | -4 | 11 | 2 | 5.0* | 5 | 2
COc1cccc(N2CCN(C(=S)Nc3ccccc3OC)CC2)c1 | -2 | 1 | 11 | 2 | -1 | /
COc1ccc(/C=N\N=C2/SC(CC(=O)O)C(=O)N2c2ccc(O)cc2)cc1OC (stereo not drawn) | -6 | 9 | -1 | 5.9* | 1 | 4.9*
CCOC(=O)C1=C(C(=O)OCC)C2N(Cc3ccccc3)c3ccccc3[C@@]23C[C@@H](C(=O)OC)N(S(=O)(=O)c2ccc(C(F)(F)F)cc2)C3=N1 (stereo partly drawn) | / | / | / | 0 | / | /
FC(F)(F)c1ccccc1CN1CCCc2nc(-c3ccc(Br)cc3)ccc21 | / | / | / | 1 | / | /
COc1ccc(N2CCN(C(CNC(=O)c3ccc4c(c3)OCO4)c3cccnc3)CC2)cc1 (stereo not drawn) | 0 | -4 | -9 | 0 | 1 | /
COC(=O)[C@@H](Cc1ccccc1)NC(=O)[C@H]1O[C@@H](n2cnc3c(=O)[nH]c(N)nc32)[C@H](O)[C@@H]1O | / | / | / | 0 | / | /
Cc1ccc(C(=O)OCc2nnc(-c3ccccc3)o2)s1 | -5 | / | -4 | 1 | -1 | /
O=C(NCCc1ccccc1)c1coc(=O)c(Br)c1 | -16 | -10 | 4 | 5.6* | -4 | 6.5*
CN(C)CCCNC(=O)c1cccc(-c2ccc3nncn3c2)c1 | -4 | / | 0 | -1 | 3 | /
COc1ccc2c(c1OC)C(=O)OC2CC(=O)c1ccc(N(C)C)cc1 (stereo not drawn) | -3 | -9 | 2 | 4.7* | 5 | 4.6*
CCCn1c(COc2ccccc2)nc2ccccc21 | -6 | -3 | -11 | 1 | -2 | /
Cc1c(OCC(=O)N(C)C)ccc2c(-c3ccccc3)cc(=O)oc12 | -6 | 1 | 8 | 18* | -2 | 16*
CS(=O)(=O)c1ccc2nc(NC(=O)c3ccc(=O)[nH]c3)sc2c1 | -19 | -7 | 4 | 6.3* | 1 | 6.0*
SMILES | MsrA act | p-CIP stab down | SKN-1 block | MsrA inh | MT1-MMP act inh | MsrA conf
CCOC(=O)C1=CCN(S(=O)(=O)c2cccc(Cl)c2)C1c1cccc(Cl)c1 (stereo not drawn) | / | / | / | -1 | / | /
CCN(CCCNC(=O)C1CCC(=O)N1C1CCCC1)c1cccc(C)c1 (stereo not drawn) | 0 | -6 | 16 | 0 | 2 | /
O=C(NCCC1=CCCCC1)c1ccc(=O)oc1 | -18 | -6 | -20 | 6.9* | -11 | 7.1*
C(=N\Nc1ccc2nncn2n1)/c1ccco1 | -6 | 0 | 13 | 3 | 1 | /
OCCN1CN(c2ccccc2)C(=S)N(c2ccccc2)C1 | / | / | / | 0 | / | /
COc1cc2nn(-c3ccccc3N)nc2cc1OC | -2 | / | 12 | 4.8* | 5 | 2
O=C(/C=C(\Nc1ccc(Cl)c(Cl)c1)c1ccccc1)c1ccccc1 | / | / | / | 0 | / | /
O=C(NNC1=Nc2ccccc2SC1)c1ccc(Cl)cc1 | -11 | 3 | -5 | 0 | / | /
CCOC(=O)Cn1nc(-c2ccccc2)ccc1=O | -1 | -4 | 23 | 2 | -1 | /
COC(=O)C1=C(C)N(Cc2cccc(C(F)(F)F)c2)C(=NCc2ccc(OC)cc2)NC1c1cccc(F)c1 (stereo not drawn) | / | / | / | -1 | / | /
Cc1ccc(/C=N/n2c(C3CCCCC3)n[nH]c2=S)cc1 | 0 | -8 | 12 | 7.8* | -4 | 4
CCN1CCN(c2nc(Nc3ccccc3)nc(N)c2[N+](=O)[O-])CC1 | 2 | -11 | 8 | 4.8* | -4 | 4
COc1ccc(N=C(C)C2=C(O)c3ccccc3C2=O)cc1 | -2 | -12 | 5 | 1 | 1 | /
O=C(Cc1cn(Cc2ccccc2)c2ccccc12)Nc1ccc(Nc2cccnc2)c(Br)c1 | / | / | / | 2 | / | /
Fc1ccccc1-c1n[nH]c(=S)n1/N=C/c1c[nH]c2ccccc12 | 0 | 3 | -1 | 11* | -1 | 7.3*
CCN1C(=O)C(O)(CC(=O)/C=C/C=C/c2ccccc2)c2ccccc21 (stereo not drawn) | -5 | -10 | 2 | 5.8* | -2 | 4
O=C(Nc1nc2ccccc2s1)c1ccc(N2CCCCC2)c([N+](=O)[O-])c1 | -1 | -1 | 3 | 4.7* | -12 | 2
COC(=O)C1=C(C)N(Cc2ccccc2C(F)(F)F)C(=NCc2ccccc2C(F)(F)F)NC1c1ccc(Cl)cc1 (stereo not drawn) | / | / | / | -1 | / | /
Cc1cc(Br)cn2c(Cc3ccccc3C(F)(F)F)c(-c3cccc(Cl)c3)nc12 | / | / | / | 0 | / | /
CC(SC(C)C(=O)NN=Cc1c[nH]c2ccccc12)C(=O)NN=Cc1c[nH]c2ccccc12 (stereo not drawn) | -2 | / | 20 | 5.0* | 1 | 1
CC(=O)Nc1cccc(C(=O)N/N=C/c2c[nH]c3ccccc23)c1 | -4 | -1 | 20 | 5.8* | -2 | 2
COc1cc(/C=N/Nc2cc(C)nc(N)n2)ccc1O | 0 | 2 | 1 | 6.8* | 4 | 5.2*
COC(=O)[C@]12C[C@H](CC(=O)NCCCN3CCCC3=O)C(=O)N(Cc3ccc4c(c3)OCO4)C1=C[C@H](C(C)(C)C)O[C@@H]2C | / | / | / | 0 | / | /
O=C(N/N=C/c1ccc(N2CCCC2)c([N+](=O)[O-])c1)c1cccnc1 | -4 | 6 | 9 | 7.5* | 4 | 5.5*
O=C(NC(=S)Nc1cccc([N+](=O)[O-])c1)c1ccco1 | 4 | -1 | 1 | 0 | 1 | /
O=C(O)c1cccc(-c2ccc(/C=N/NC(=O)c3cccnc3)o2)c1 | -5 | 5 | 3 | 5.9* | 1 | 6.7*
